Reference: ChEMBL document CHEMBL4261538, “Synthesis and molecular docking studies of xanthone attached amino acids as potential antimicrobial and anti-inflammatory agents” (Medchemcomm, 2017)
≈ marks a conversion by molar mass, not a printed value. Calls of active or inactive are those of the source. The rule behind the calls is not given here.

How the values were obtained:
Staphylococcus aureus [1] = test: Antibacterial activity against Staphylococcus aureus at 25 ug/ml incubated for 24 hrs by agar well diffusion method; type: functional; conditions: read-out: DIZ
Summary of the method: (§1)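 Bacteria grown in nutrient broth at 37 °C for 24 h, then subcultured at room temperature. Compounds dissolved in DMSO at 5 mg mL⁻¹ and 5–20 µL added to 6 mm wells, giving 25, 50, 75, 100 µg per well. Gentamicin was the positive control and DMSO the negative control. Plates held at 37 °C for 24 h, then inhibition zone diameter (mm) measured. Values are means of three determinations.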

Staphylococcus aureus [2] = test: Antibacterial activity against Staphylococcus aureus at 50 ug/ml incubated for 24 hrs by agar well diffusion method; type: functional; conditions: read-out: DIZ; summary of the method: as §1
Staphylococcus aureus [3] = test: Antibacterial activity against Staphylococcus aureus at 75 ug/ml incubated for 24 hrs by agar well diffusion method; type: functional; conditions: read-out: DIZ; summary of the method: as §1
Staphylococcus aureus [4] = test: Antibacterial activity against Staphylococcus aureus at 100 ug/ml incubated for 24 hrs by agar well diffusion method; type: functional; conditions: read-out: DIZ; summary of the method: as §1
Bacillus subtilis [5] = test: Antibacterial activity against Bacillus subtilis at 25 ug/ml incubated for 24 hrs by agar well diffusion method; type: functional; conditions: for zone of inhibition at 25 µg/mL: read-out: DIZ; summary of the method: as §1
Bacillus subtilis [6] = test: Antibacterial activity against Bacillus subtilis at 50 ug/ml incubated for 24 hrs by agar well diffusion method; type: functional; conditions: for zone of inhibition at 50 µg/mL: read-out: DIZ; summary of the method: as §1
Bacillus subtilis [7] = test: Antibacterial activity against Bacillus subtilis at 75 ug/ml incubated for 24 hrs by agar well diffusion method; type: functional; conditions: read-out: DIZ; summary of the method: as §1
Bacillus subtilis [8] = test: Antibacterial activity against Bacillus subtilis at 100 ug/ml incubated for 24 hrs by agar well diffusion method; type: functional; conditions: read-out: DIZ; summary of the method: as §1
Escherichia coli [9] = test: Antibacterial activity against Escherichia coli at 25 ug/ml incubated for 24 hrs by agar well diffusion method; type: functional; conditions: read-out: DIZ; summary of the method: as §1
Escherichia coli [10] = test: Antibacterial activity against Escherichia coli at 50 ug/ml incubated for 24 hrs by agar well diffusion method; type: functional; conditions: read-out: DIZ; summary of the method: as §1
Escherichia coli [11] = test: Antibacterial activity against Escherichia coli at 75 ug/ml incubated for 24 hrs by agar well diffusion method; type: functional; conditions: read-out: DIZ; summary of the method: as §1
Escherichia coli [12] = test: Antibacterial activity against Escherichia coli at 100 ug/ml incubated for 24 hrs by agar well diffusion method; type: functional; conditions: read-out: DIZ; summary of the method: as §1
Klebsiella pneumoniae [13] = test: Antibacterial activity against Klebsiella pneumoniae at 25 ug/ml incubated for 24 hrs by agar well diffusion method; type: functional; conditions: read-out: DIZ; summary of the method: as §1
Klebsiella pneumoniae [14] = test: Antibacterial activity against Klebsiella pneumoniae at 50 ug/ml incubated for 24 hrs by agar well diffusion method; type: functional; conditions: read-out: DIZ; summary of the method: as §1
Klebsiella pneumoniae [15] = test: Antibacterial activity against Klebsiella pneumoniae at 75 ug/ml incubated for 24 hrs by agar well diffusion method; type: functional; conditions: read-out: DIZ; summary of the method: as §1
Klebsiella pneumoniae [16] = test: Antibacterial activity against Klebsiella pneumoniae at 100 ug/ml incubated for 24 hrs by agar well diffusion method; type: functional; conditions: read-out: DIZ; summary of the method: as §1
Aspergillus niger [17] = test: Antifungal activity against Aspergillus niger at 25 ug/ml incubated for 48 hrs by agar well diffusion method; type: functional; conditions: for zone of inhibition at 25 µg/mL: read-out: DIZ
Summary of the method: (§2)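 Compounds dissolved in DMSO at 5 mg mL⁻¹ and 5–20 µL added to 6 mm wells, giving 25, 50, 75, 100 µg per well. Bavistin was the positive control and DMSO the negative control. Plates incubated at 28 °C for 48 h, then inhibition zone diameter (mm) measured. Values are means of three determinations.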

Aspergillus niger [18] = test: Antifungal activity against Aspergillus niger at 50 ug/ml incubated for 48 hrs by agar well diffusion method; type: functional; conditions: for zone of inhibition at 50 µg/mL: read-out: DIZ; summary of the method: as §2
Aspergillus niger [19] = test: Antifungal activity against Aspergillus niger at 75 ug/ml incubated for 48 hrs by agar well diffusion method; type: functional; conditions: read-out: DIZ; summary of the method: as §2
Aspergillus niger [20] = test: Antifungal activity against Aspergillus niger at 100 ug/ml incubated for 48 hrs by agar well diffusion method; type: functional; conditions: read-out: DIZ; summary of the method: as §2
Candida albicans [21] = test: Antifungal activity against Candida albicans at 25 ug/ml incubated for 48 hrs by agar well diffusion method; type: functional; conditions: read-out: DIZ; summary of the method: as §2
Candida albicans [22] = test: Antifungal activity against Candida albicans at 50 ug/ml incubated for 48 hrs by agar well diffusion method; type: functional; conditions: read-out: DIZ; summary of the method: as §2
Candida albicans [23] = test: Antifungal activity against Candida albicans at 75 ug/ml incubated for 48 hrs by agar well diffusion method; type: functional; conditions: read-out: DIZ; summary of the method: as §2
Candida albicans [24] = test: Antifungal activity against Candida albicans at 100 ug/ml incubated for 48 hrs by agar well diffusion method; type: functional; conditions: read-out: DIZ; summary of the method: as §2
Fusarium oxysporum [25] = test: Antifungal activity against Fusarium oxysporum at 25 ug/ml incubated for 48 hrs by agar well diffusion method; type: functional; conditions: read-out: DIZ; summary of the method: as §2
Fusarium oxysporum [26] = test: Antifungal activity against Fusarium oxysporum at 50 ug/ml incubated for 48 hrs by agar well diffusion method; type: functional; conditions: read-out: DIZ; summary of the method: as §2
Fusarium oxysporum [27] = test: Antifungal activity against Fusarium oxysporum at 75 ug/ml incubated for 48 hrs by agar well diffusion method; type: functional; conditions: read-out: DIZ; summary of the method: as §2
Fusarium oxysporum [28] = test: Antifungal activity against Fusarium oxysporum at 100 ug/ml incubated for 48 hrs by agar well diffusion method; type: functional; conditions: read-out: DIZ; summary of the method: as §2
Erythrocyte = test: Anti-inflammatory activity in human RBC assessed as inhibition of hypotonic solution-induced hemolysis after 10 mins by spectrophotometric method; type: functional, cell-based
Summary of the method: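 Human blood (heparinized) washed with 0.9% saline, packed cells made into a 40% v/v stock in isotonic phosphate buffer (154 mM NaCl, 10 mM sodium phosphate, pH 7.4). Stock RBC mixed with hypotonic buffer (50 mM NaCl, 10 mM phosphate, pH 7.4) plus sample at 20–100 µg mL⁻¹.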

| SMILES | zone of inhibition at 25 µg/mL (Staphylococcus aureus [1]) [mm] | zone of inhibition at 50 µg/mL (Staphylococcus aureus [2]) [mm] | zone of inhibition at 75 µg/mL (Staphylococcus aureus [3]) [mm] | zone of inhibition at 100 µg/mL (Staphylococcus aureus [4]) [mm] | zone of inhibition at 75 µg/mL (Bacillus subtilis [7]) [mm] | zone of inhibition at 100 µg/mL (Bacillus subtilis [8]) [mm] | zone of inhibition at 25 µg/mL (Klebsiella pneumoniae [13]) [mm] | zone of inhibition at 50 µg/mL (Klebsiella pneumoniae [14]) [mm] | zone of inhibition at 75 µg/mL (Klebsiella pneumoniae [15]) [mm] | zone of inhibition at 100 µg/mL (Klebsiella pneumoniae [16]) [mm] | zone of inhibition at 75 µg/mL (Aspergillus niger [19]) [mm] | zone of inhibition at 100 µg/mL (Aspergillus niger [20]) [mm] | zone of inhibition at 25 µg/mL (Candida albicans [21]) [mm] | zone of inhibition at 50 µg/mL (Candida albicans [22]) [mm] | zone of inhibition at 75 µg/mL (Candida albicans [23]) [mm] | zone of inhibition at 100 µg/mL (Candida albicans [24]) [mm] | zone of inhibition at 25 µg/mL (Fusarium oxysporum [25]) [mm] | zone of inhibition at 50 µg/mL (Fusarium oxysporum [26]) [mm] | zone of inhibition at 75 µg/mL (Fusarium oxysporum [27]) [mm] | zone of inhibition at 100 µg/mL (Fusarium oxysporum [28]) [mm] | other results |
| --- | --- | --- | --- | --- | --- | --- | --- | --- | --- | --- | --- | --- | --- | --- | --- | --- | --- | --- | --- | --- | --- |
| CC(C)C[C@H](NC(=O)OC(C)(C)C)C(=O)Oc1ccc2c(=O)c3ccccc3oc2c1 | 7 | 13 | 17 | 22 | 20 | 24 | 8 | 11 | 14 | 20 | 18 | 22 | 8 | 11 | 16 | 20 | 10 | 12 | 15 | 19 | zone of inhibition at 25 µg/mL (Bacillus subtilis [5]): 11 mm; zone of inhibition at 50 µg/mL (Bacillus subtilis [6]): 16 mm; zone of inhibition at 25 µg/mL (Escherichia coli [9]): 4 mm; zone of inhibition at 50 µg/mL (Escherichia coli [10]): 10 mm; zone of inhibition at 75 µg/mL (Escherichia coli [11]): 17 mm; zone of inhibition at 100 µg/mL (Escherichia coli [12]): 21 mm; zone of inhibition at 25 µg/mL (Aspergillus niger [17]): 10 mm; zone of inhibition at 50 µg/mL (Aspergillus niger [18]): 15 mm; IC50 (Erythrocyte): 64 µg/mL (≈ 150 µM) |
| N[C@@H](Cc1c[nH]c2ccccc12)C(=O)O [TRYPTOPHAN] | 6 | 9 | 13 | 19 | 12 | 15 | 6 | 10 | 13 | 17 | 11 | 14 | 5 | 9 | 13 | 16 | 4 | 7 | 9 | 11 | zone of inhibition at 25 µg/mL (Bacillus subtilis [5]): 4 mm; zone of inhibition at 50 µg/mL (Bacillus subtilis [6]): 8 mm; zone of inhibition at 25 µg/mL (Escherichia coli [9]): 6 mm; zone of inhibition at 50 µg/mL (Escherichia coli [10]): 9 mm; zone of inhibition at 75 µg/mL (Escherichia coli [11]): 14 mm; zone of inhibition at 100 µg/mL (Escherichia coli [12]): 17 mm; zone of inhibition at 25 µg/mL (Aspergillus niger [17]): 4 mm; zone of inhibition at 50 µg/mL (Aspergillus niger [18]): 7 mm |
| N[C@@H](Cc1ccc(O)cc1)C(=O)O [TYROSINE] | 4 | 8 | 12 | 17 | 9 | 12 | 4 | 7 | 11 | 15 | 7 | 11 | 4 | 8 | 13 | 15 | 3 | 7 | 12 | 14 | diameter of the inhibition zone (DIZ) (Bacillus subtilis [5]): inactive; diameter of the inhibition zone (DIZ) (Bacillus subtilis [6]): inactive; diameter of the inhibition zone (DIZ) (Aspergillus niger [17]): inactive; diameter of the inhibition zone (DIZ) (Aspergillus niger [18]): inactive |
